Laboratory results: the RNAGym collection of RNA variant scans (doi:10.1002/anie.201605470)

B1: Osa-1-4 twister ribozyme (parent)
chain: CCGCCUAACACUGCCAAUGCCGGUCCCAAGCCCGGAUAAAAGUGGAGGGGGCGG

Variants of: B1
Assay: self-cleavage, relative activity (ratio to wild type); higher = more cleavage; co-transcriptional
Procedure, shortened: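 The 48 positions downstream of the cleavage site in a 54-nucleotide Oryza sativa twister ribozyme template were synthesised at 97 % wild-type base and 1 % of each other base. The template was transcribed in vitro at 37 °C for 2 h, with self-cleavage allowed during transcription. Reads with or without upstream sequence after deep sequencing marked cleavage status, and relative activity is fraction cleaved normalised to wild type.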

Going from CCGCCUAACACUGCCAAUGCCGGUCCCUAGCCCGGAUAAACGUGGAGGGGGCGG [A28U A41C] to CCGCCUAACACUGCCAAUGCCGGUCCCUAGCCCGGAUAAAUGUGGAGGGGGCGG [A28U A41U], the self-cleavage rises from 0.79 to 0.93.

Compared with CCGCCUAACACUGCCAAUGCCGGUCCCUAGCCCGGAUAAAGGUGGAGGGGGCGG [A28U A41G], CCGCCUAACACUGACAAUGCCGGUCCCUAGCCCGGAUAAAAGUGGAGGGGGCGG [A28U C14A] is lower in self-cleavage: 0.29 for the first, 0.05 for the second.

First: CCGCCUAACACUGUCAAUGCCGGUCCCUAGCCCGGAUAAAAGUGGAGGGGGCGG [A28U C14U]
Second: CCGCCUAACACUGGCAAUGCCGGUCCCUAGCCCGGAUAAAAGUGGAGGGGGCGG [A28U C14G]
The self-cleavage of the first is higher: 0.14 for the first, 0.07 for the second.

First: CCGCCUAACACUGCCAAUGCCGGUCCCUAGCCCGGUUAAAAGUGGAGGGGGCGG [A28U A36U]
Second: CCGCCUAACACUGCCAAUGCCGGUCCCUAGCCCGGCUAAAAGUGGAGGGGGCGG [A28U A36C]
The self-cleavage of the first is higher: 0.94 for the first, 0.21 for the second.

First: CCGCCUAACACUGCCAAUGCCGGUCCCUAGCCCGGGUAAAAGUGGAGGGGGCGG [A28U A36G]
Second: CCGCCUAAUACUGCCAAUGCCGGUCCCUAGCCCGGAUAAAAGUGGAGGGGGCGG [A28U C9U]
The self-cleavage of the first is higher: 0.99 for the first, 0.57 for the second.

Going from CCGCCUAAGACUGCCAAUGCCGGUCCCUAGCCCGGAUAAAAGUGGAGGGGGCGG [A28U C9G] to CCGCCUAAAACUGCCAAUGCCGGUCCCUAGCCCGGAUAAAAGUGGAGGGGGCGG [A28U C9A], the self-cleavage falls from 0.35 to 0.16.

Going from CCGCCUAACACUGCGAAUGCCGGUCCCUAGCCCGGAUAAAAGUGGAGGGGGCGG [A28U C15G] to CCGCCUAACACUGCUAAUGCCGGUCCCUAGCCCGGAUAAAAGUGGAGGGGGCGG [A28U C15U], the self-cleavage falls from 0.14 to 0.1.

Compared with CCGCCUAACACUGCAAAUGCCGGUCCCUAGCCCGGAUAAAAGUGGAGGGGGCGG [A28U C15A], CCGCCUUACACUGCCAAUGCCGGUCCCUAGCCCGGAUAAAAGUGGAGGGGGCGG [A28U A7U] is lower in self-cleavage: 0.11 for the first, 0.07 for the second.

Compared with CCGCCUAGCACUGCCAAUGCCGGUCCCUAGCCCGGAUAAAAGUGGAGGGGGCGG [A28U A8G], CCGCCUAUCACUGCCAAUGCCGGUCCCUAGCCCGGAUAAAAGUGGAGGGGGCGG [A28U A8U] is lower in self-cleavage: 0.18 for the first, 0.09 for the second.

Compared with CCGCCUACCACUGCCAAUGCCGGUCCCUAGCCCGGAUAAAAGUGGAGGGGGCGG [A28U A8C], CCGCCUAACACUGCCAAUGCCGGUCGCUAGCCCGGAUAAAAGUGGAGGGGGCGG [A28U C26G] is higher in self-cleavage: 0.06 for the first, 0.1 for the second.

Going from CCGCCUAACACUGCCAAUGCCGGUCACUAGCCCGGAUAAAAGUGGAGGGGGCGG [A28U C26A] to CCGCCUAACACUGCCAAUGCCGGUCUCUAGCCCGGAUAAAAGUGGAGGGGGCGG [A28U C26U], the self-cleavage rises from 0.04 to 0.22.

First: CCGCCUAACAAUGCCAAUGCCGGUCCCUAGCCCGGAUAAAAGUGGAGGGGGCGG [A28U C11A]
Second: CCGCCUAACAGUGCCAAUGCCGGUCCCUAGCCCGGAUAAAAGUGGAGGGGGCGG [A28U C11G]
The self-cleavage of the first is higher: 0.27 for the first, 0.12 for the second.

First: CCGCCUAACAUUGCCAAUGCCGGUCCCUAGCCCGGAUAAAAGUGGAGGGGGCGG [A28U C11U]
Second: CCGCCUAACACUGCCAAUGCAGGUCCCUAGCCCGGAUAAAAGUGGAGGGGGCGG [A28U C21A]
The self-cleavage of the first is higher: 0.7 for the first, 0.16 for the second.

Compared with CCGCCUAACACUGCCAAUGCUGGUCCCUAGCCCGGAUAAAAGUGGAGGGGGCGG [A28U C21U], CCGCCUAACACUGCCAAUGCGGGUCCCUAGCCCGGAUAAAAGUGGAGGGGGCGG [A28U C21G] is lower in self-cleavage: 0.93 for the first, 0.07 for the second.

First: CCGCCUAACACUGCCAAUGCCGGUCCCUAGCCCGGAUAAAAGUGGCGGGGGCGG [A28U A46C]
Second: CCGCCUAACACUGCCAAUGCCGGUCCCUAGCCCGGAUAAAAGUGGGGGGGGCGG [A28U A46G]
The self-cleavage of the first is lower: 0.07 for the first, 0.7 for the second.

First: CCGCCUAACACUGCCAAUGCCGGUCCCUAGCCCGGAUAAAAGUGGUGGGGGCGG [A28U A46U]
Second: CCGCCUAACACUGCCAAUGCCGGUCCCUCGCCCGGAUAAAAGUGGAGGGGGCGG [A28U A29C]
The self-cleavage of the first is higher: 0.08 for the first, 0.03 for the second.

Going from CCGCCUAACACUGCCAAUGCCGGUCCCUUGCCCGGAUAAAAGUGGAGGGGGCGG [A28U A29U] to CCGCCUAACACUGCCAAUGCCGGUCCCUGGCCCGGAUAAAAGUGGAGGGGGCGG [A28U A29G], the self-cleavage rises from 0.06 to 0.08.

First: CCGCCUAACACUGCCAAUGCCGGUCCCUAGCCCGGAUAAGAGUGGAGGGGGCGG [A28U A40G]
Second: CCGCCUAACACUGCCAAUGCCGGUCCCUAGCCCGGAUAAUAGUGGAGGGGGCGG [A28U A40U]
The self-cleavage of the first is higher: 0.24 for the first, 0.2 for the second.

Going from CCGCCUAACACUGCCAAUGCCGGUCCCUAGCCCGGAUAACAGUGGAGGGGGCGG [A28U A40C] to CCGCCUAACACUGCCAAUGCCGGUACCUAGCCCGGAUAAAAGUGGAGGGGGCGG [A28U C25A], the self-cleavage rises from 0.04 to 0.07.

Compared with CCGCCUAACACUGCCAAUGCCGGUUCCUAGCCCGGAUAAAAGUGGAGGGGGCGG [A28U C25U], CCGCCUAACACUGCCAAUGCCGGUGCCUAGCCCGGAUAAAAGUGGAGGGGGCGG [A28U C25G] is lower in self-cleavage: 0.28 for the first, 0.05 for the second.

Compared with CCGCCUAACACUGCCAAUGCCGGUCCCUAGCCCGGAUAUAAGUGGAGGGGGCGG [A28U A39U], CCGCCUAACACUGCCAAUGCCGGUCCCUAGCCCGGAUACAAGUGGAGGGGGCGG [A28U A39C] is lower in self-cleavage: 0.76 for the first, 0.63 for the second.

First: CCGCCUAACACUGCCAAUGCCGGUCCCUAGCCCGGAUAGAAGUGGAGGGGGCGG [A28U A39G]
Second: CCGCCUAACACUGCCAAUGCCGGUCCCUAGCCCGGAUCAAAGUGGAGGGGGCGG [A28U A38C]
The self-cleavage of the first is lower: 0.79 for the first, 0.95 for the second.

Going from CCGCCUAACACUGCCAAUGCCGGUCCCUAGCCCGGAUGAAAGUGGAGGGGGCGG [A28U A38G] to CCGCCUAACACUGCCAAUGCCGGUCCCUAGCCCGGAUUAAAGUGGAGGGGGCGG [A28U A38U], the self-cleavage falls from 0.92 to 0.87.

Compared with CCGCCUAACACUGCCAAUGACGGUCCCUAGCCCGGAUAAAAGUGGAGGGGGCGG [A28U C20A], CCGCCUAACACUGCCAAUGUCGGUCCCUAGCCCGGAUAAAAGUGGAGGGGGCGG [A28U C20U] is higher in self-cleavage: 0.9 for the first, 0.95 for the second.

CCGCCUAACACUGCCAAUGGCGGUCCCUAGCCCGGAUAAAAGUGGAGGGGGCGG [A28U C20G] showed a self-cleavage of 0.09.
